Experimental data as given in ChEMBL document CHEMBL6071131, “New substituted benzoxazine derivatives as potent inducers of membrane permeability and cell death” (Bioorg Med Chem, 2024).
Activity calls are given as the source filed them. No cut-off for these calls is given here.

Assays:
HCT-116 [1] = assay: Antiproliferative activity against human HCT-116 cells incubated for 72 hrs by SRB assay; type: functional, cell-based; conditions: HCT-116, 72 h
In short: (§1)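 Sulforhodamine B colorimetric read-out after 72 h drug exposure. Cells kept in DMEM with 10 % FBS and 1 % penicillin/streptomycin at 37 °C under 5 % CO₂, mycoplasma-checked, passaged under 6 months. Compounds given from DMSO stocks diluted in medium, final DMSO ≤ 0.1 % v/v, with DMSO-only parallel cultures as controls. IC50 reported as mean ± SD of three independent determinations, each run in duplicate.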

MCF7 [2] = assay: Antiproliferative activity against human MCF7 cells incubated for 72 hrs by SRB assay; type: functional, cell-based; conditions: MCF7, 72 h; in short: as §1
[3] = target: Mitogen-activated protein kinase 8 (Homo sapiens) (UniProt P45983); assay: Inhibition of human JNK1 assessed as residual activity at 5 uM relative to control
In short: (§2)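 Residual kinase activity determined with each compound at 5×10⁻⁶ and 5×10⁻⁵ M, in singlicate per kinase assay, expressed relative to uninhibited control.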

Homo sapiens [4] = species on record: Homo sapiens; assay: Inhibition of human AKT assessed as residual activity at 5 uM relative to control; in short: as §2
[5] = target: Epidermal growth factor receptor (Homo sapiens) (UniProt P00533); assay: Inhibition of human EGFR assessed as residual activity at 50 uM relative to control; in short: as §2
[6] = target: 5'-AMP-activated protein kinase catalytic subunit alpha-1 (Homo sapiens) (UniProt Q13131); assay: Inhibition of human AMPK alpha-1 assessed as residual activity at 5 uM relative to control; in short: as §2
[7] = target: Mitogen-activated protein kinase 14 (Homo sapiens) (UniProt Q16539); assay: Inhibition of human P38-alpha assessed as residual activity at 5 uM relative to control; in short: as §2
[8] = target: 5'-AMP-activated protein kinase catalytic subunit alpha-1 (Homo sapiens) (UniProt Q13131); assay: Inhibition of human AMPK alpha-1 assessed as residual activity at 50 uM relative to control; in short: as §2
[9] = target: Mitogen-activated protein kinase 1 (Homo sapiens) (UniProt P28482); assay: Inhibition of human ERK2 assessed as residual activity at 5 uM relative to control; in short: as §2
[10] = target: Mitogen-activated protein kinase 14 (Homo sapiens) (UniProt Q16539); assay: Inhibition of human P38-alpha assessed as residual activity at 50 uM relative to control; in short: as §2
[11] = target: T1, LKB1-STRAD-MO25 complex (Homo sapiens) (UniProt Q15831+Q7RTN6+Q9Y376); assay: Inhibition of human LKB1/MO25/STRADalpha assessed as residual activity at 5 uM relative to control; type: protein-complex assay; in short: as §2
[12] = target: Receptor tyrosine-protein kinase erbB-2 (Homo sapiens) (UniProt P04626); assay: Inhibition of human HER2 assessed as residual activity at 50 uM relative to control; in short: as §2
[13] = target: Epidermal growth factor receptor (Homo sapiens) (UniProt P00533); assay: Inhibition of human EGFR assessed as residual activity at 5 uM relative to control; in short: as §2
[14] = target: Mitogen-activated protein kinase 8 (Homo sapiens) (UniProt P45983); assay: Inhibition of human JNK1 assessed as residual activity at 50 uM relative to control; in short: as §2
[15] = target: Mitogen-activated protein kinase 1 (Homo sapiens) (UniProt P28482); assay: Inhibition of human ERK2 assessed as residual activity at 50 uM relative to control; in short: as §2
[16] = target: T1, LKB1-STRAD-MO25 complex (Homo sapiens); assay: Inhibition of human LKB1/MO25/STRADalpha assessed as residual activity at 50 uM relative to control; type: protein-complex assay; in short: as §2
Homo sapiens [17] = species on record: Homo sapiens; assay: Inhibition of human AKT assessed as residual activity at 50 uM relative to control; in short: as §2
[18] = target: Receptor tyrosine-protein kinase erbB-2 (Homo sapiens) (UniProt P04626); assay: Inhibition of human HER2 assessed as residual activity at 5 uM relative to control; in short: as §2
MCF7 [19] = assay: Induction of apoptosis in human MCF7 cells assessed as late apoptotic cells at 50 uM incubated for 12 hrs by Annexin V-FITC/PI staining based flow cytometry (reference value: 0.26 +/- 0.09 %); type: functional
MCF7 [20] = assay: Induction of morphological changes in human MCF7 cells assessed as formation of large pores in cell membrane incubated for 12 hrs by SEM analysis
HCT-116 [21] = assay: Induction of apoptosis in human HCT-116 cells assessed as late apoptotic cells at 50 uM incubated for 12 hrs by Annexin V-FITC/PI staining based flow cytometry (reference value: 2.8 +/- 0.38 %); type: functional
HCT-116 [22] = assay: Induction of morphological changes in human HCT-116 cells assessed as formation of vesicular bodies incubated for 24 hrs by SEM analysis; type: functional, cell-based
HCT-116 [23] = assay: Induction of morphological changes in human HCT-116 cells assessed as pore formation in cell membrane incubated for 24 hrs by SEM analysis; type: functional, cell-based
HCT-116 [24] = assay: Induction of morphological changes in human HCT-116 cells assessed as flattening of cellular structure incubated for 24 hrs by SEM analysis; type: functional, cell-based
MCF7 [25] = assay: Cytotoxicity against human MCF7 cells at 50 uM incubated for 12 hrs by PI staining based flow cytometry relative to control; type: functional
MCF7 [26] = assay: Induction of morphological changes in human MCF7 cells assessed as formation of membrane blebbing incubated for 24 hrs by SEM analysis; type: functional, cell-based
MCF7 [27] = assay: Induction of apoptosis in human MCF7 cells assessed as necrotic cells at 50 uM incubated for 12 hrs by Annexin V-FITC/PI staining based flow cytometry (reference value: 0.56 +/- 0.04 %); type: functional
HCT-116 [28] = assay: Induction of morphological changes in human HCT-116 cells assessed as multiple cellular remnants formation incubated for 24 hrs by SEM analysis; type: functional, cell-based
HCT-116 [29] = assay: Induction of morphological changes in human HCT-116 cells assessed as formation of membrane blebbing incubated for 24 hrs by SEM analysis; type: functional, cell-based
HCT-116 [30] = assay: Induction of cell cycle arrest in human HCT-116 cells assessed as accumulation of cells at S phase at 50 uM incubated for 12 hrs by PI staining based flow cytometry (reference value: 18.7 +/- 0.5 %); type: functional
MCF7 [31] = assay: Induction of morphological changes in human MCF7 cells assessed as formation of round vesicular bodies incubated for 24 hrs by SEM analysis; type: functional, cell-based
HCT-116 [32] = assay: Induction of cell cycle arrest in human HCT-116 cells assessed as accumulation of cells at G2/M phase at 50 uM incubated for 12 hrs by PI staining based flow cytometry (reference value: 8.3 +/- 0.74 %); type: functional
HCT-116 [33] = assay: Induction of apoptosis in human HCT-116 cells assessed as necrotic cells at 50 uM incubated for 12 hrs by Annexin V-FITC/PI staining based flow cytometry (reference value: 3.5 +/- 0.66 %); type: functional
MCF7 [34] = assay: Induction of apoptosis in human MCF7 cells assessed as early apoptotic cells at 50 uM incubated for 12 hrs by Annexin V-FITC/PI staining based flow cytometry (reference value: 0.33 +/- 0.12 %); type: functional
MCF7 [35] = assay: Antiproliferative activity against human MCF7 cells incubated for 5 days by PrestoBlue assay; type: functional, cell-based; conditions: MCF7, 120 h
HCT-116 [36] = assay: Antiproliferative activity against human HCT-116 cells incubated for 5 days by PrestoBlue assay; type: functional, cell-based; conditions: HCT-116, 120 h

Sequence of 5'-AMP-activated protein kinase catalytic subunit alpha-1 (Homo sapiens) (Q13131 whole entry, looked up): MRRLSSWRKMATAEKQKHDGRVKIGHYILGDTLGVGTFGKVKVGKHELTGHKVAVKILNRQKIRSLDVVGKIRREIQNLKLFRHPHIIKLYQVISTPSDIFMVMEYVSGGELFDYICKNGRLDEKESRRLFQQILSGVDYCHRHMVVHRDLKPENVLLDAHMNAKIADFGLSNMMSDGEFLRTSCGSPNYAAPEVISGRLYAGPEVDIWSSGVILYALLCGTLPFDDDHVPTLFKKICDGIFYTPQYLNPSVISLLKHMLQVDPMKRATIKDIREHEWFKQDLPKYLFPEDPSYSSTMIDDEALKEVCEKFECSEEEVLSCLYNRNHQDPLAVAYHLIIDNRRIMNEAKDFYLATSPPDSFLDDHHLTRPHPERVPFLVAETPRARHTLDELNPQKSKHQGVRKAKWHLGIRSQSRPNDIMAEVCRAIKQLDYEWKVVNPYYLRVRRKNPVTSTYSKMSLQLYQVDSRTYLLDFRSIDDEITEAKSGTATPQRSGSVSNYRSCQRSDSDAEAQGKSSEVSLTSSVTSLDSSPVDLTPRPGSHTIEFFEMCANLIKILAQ
Sequence of Epidermal growth factor receptor (Homo sapiens) (P00533 whole entry): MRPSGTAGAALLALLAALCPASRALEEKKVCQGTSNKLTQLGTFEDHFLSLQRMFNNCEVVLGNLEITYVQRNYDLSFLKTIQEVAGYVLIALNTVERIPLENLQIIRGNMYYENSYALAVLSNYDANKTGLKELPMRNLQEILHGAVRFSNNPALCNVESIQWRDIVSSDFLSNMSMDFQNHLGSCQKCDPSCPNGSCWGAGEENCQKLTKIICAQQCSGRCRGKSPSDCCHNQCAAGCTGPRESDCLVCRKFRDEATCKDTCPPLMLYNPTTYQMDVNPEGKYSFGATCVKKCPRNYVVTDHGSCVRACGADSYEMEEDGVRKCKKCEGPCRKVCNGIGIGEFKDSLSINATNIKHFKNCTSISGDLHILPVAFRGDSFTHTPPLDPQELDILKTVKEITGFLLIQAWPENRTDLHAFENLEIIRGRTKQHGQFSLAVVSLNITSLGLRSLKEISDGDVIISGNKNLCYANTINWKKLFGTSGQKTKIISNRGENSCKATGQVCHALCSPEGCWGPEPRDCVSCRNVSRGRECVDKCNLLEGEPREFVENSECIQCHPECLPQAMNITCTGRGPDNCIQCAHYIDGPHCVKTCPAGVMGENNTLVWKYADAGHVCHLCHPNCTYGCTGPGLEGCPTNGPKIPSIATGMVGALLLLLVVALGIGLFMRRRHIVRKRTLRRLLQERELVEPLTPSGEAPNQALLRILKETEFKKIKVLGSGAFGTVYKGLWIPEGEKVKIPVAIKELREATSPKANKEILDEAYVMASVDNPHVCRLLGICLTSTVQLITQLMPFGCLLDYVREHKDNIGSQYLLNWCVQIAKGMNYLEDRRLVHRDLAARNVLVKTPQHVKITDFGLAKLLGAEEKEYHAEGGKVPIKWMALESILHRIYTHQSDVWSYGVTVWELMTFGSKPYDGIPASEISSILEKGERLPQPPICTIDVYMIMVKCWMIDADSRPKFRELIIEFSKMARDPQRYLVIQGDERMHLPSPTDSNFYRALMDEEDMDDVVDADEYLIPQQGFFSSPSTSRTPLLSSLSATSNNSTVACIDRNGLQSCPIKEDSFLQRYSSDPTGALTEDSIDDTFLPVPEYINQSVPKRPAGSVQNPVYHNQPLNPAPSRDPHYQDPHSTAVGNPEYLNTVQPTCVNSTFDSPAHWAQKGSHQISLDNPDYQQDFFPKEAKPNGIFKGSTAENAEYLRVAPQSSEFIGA
Sequence of Mitogen-activated protein kinase 14 (Homo sapiens) (Q16539 whole entry): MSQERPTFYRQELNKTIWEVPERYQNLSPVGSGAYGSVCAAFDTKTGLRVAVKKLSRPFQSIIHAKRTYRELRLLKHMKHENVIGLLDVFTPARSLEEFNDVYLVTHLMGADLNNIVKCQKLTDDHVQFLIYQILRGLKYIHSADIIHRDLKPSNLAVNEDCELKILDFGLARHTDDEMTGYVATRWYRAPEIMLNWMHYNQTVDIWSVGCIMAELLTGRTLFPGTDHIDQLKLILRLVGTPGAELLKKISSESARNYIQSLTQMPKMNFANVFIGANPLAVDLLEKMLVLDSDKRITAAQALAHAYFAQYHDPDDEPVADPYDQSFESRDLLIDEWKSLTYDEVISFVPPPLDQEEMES
Sequence of Receptor tyrosine-protein kinase erbB-2 (Homo sapiens) (P04626 whole entry): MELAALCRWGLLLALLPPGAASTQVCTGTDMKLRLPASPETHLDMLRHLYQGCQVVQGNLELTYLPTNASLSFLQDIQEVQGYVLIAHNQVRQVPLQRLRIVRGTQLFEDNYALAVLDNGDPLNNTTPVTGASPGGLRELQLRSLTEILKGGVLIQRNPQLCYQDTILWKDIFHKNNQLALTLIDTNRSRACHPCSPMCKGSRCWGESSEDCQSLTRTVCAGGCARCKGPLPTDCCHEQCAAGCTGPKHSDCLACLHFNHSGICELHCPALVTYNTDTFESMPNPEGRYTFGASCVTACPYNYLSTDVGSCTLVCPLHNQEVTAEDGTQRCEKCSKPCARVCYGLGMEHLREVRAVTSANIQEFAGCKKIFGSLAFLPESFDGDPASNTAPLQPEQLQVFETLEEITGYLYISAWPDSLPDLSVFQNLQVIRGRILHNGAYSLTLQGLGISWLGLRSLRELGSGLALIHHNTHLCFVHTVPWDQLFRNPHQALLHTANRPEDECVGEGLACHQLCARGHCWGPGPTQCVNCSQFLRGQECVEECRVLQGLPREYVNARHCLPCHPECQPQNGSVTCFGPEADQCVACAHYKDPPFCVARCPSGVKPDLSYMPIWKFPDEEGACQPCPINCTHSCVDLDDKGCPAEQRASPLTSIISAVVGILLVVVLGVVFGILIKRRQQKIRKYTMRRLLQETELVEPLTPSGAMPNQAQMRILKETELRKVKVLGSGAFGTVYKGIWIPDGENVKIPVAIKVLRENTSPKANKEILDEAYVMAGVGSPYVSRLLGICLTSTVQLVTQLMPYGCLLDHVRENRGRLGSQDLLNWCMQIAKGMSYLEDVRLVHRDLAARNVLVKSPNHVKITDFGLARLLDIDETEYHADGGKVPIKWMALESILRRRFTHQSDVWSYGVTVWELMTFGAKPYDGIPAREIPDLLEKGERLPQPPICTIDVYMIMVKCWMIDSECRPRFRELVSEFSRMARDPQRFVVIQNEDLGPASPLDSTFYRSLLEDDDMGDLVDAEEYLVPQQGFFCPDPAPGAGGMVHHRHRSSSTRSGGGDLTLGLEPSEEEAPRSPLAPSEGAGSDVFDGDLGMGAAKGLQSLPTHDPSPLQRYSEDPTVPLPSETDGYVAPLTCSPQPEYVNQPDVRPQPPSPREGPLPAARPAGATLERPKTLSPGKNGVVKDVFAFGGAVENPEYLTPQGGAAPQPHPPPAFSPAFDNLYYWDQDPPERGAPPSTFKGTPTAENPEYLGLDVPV
Sequence of Mitogen-activated protein kinase 1 (Homo sapiens) (P28482 whole entry): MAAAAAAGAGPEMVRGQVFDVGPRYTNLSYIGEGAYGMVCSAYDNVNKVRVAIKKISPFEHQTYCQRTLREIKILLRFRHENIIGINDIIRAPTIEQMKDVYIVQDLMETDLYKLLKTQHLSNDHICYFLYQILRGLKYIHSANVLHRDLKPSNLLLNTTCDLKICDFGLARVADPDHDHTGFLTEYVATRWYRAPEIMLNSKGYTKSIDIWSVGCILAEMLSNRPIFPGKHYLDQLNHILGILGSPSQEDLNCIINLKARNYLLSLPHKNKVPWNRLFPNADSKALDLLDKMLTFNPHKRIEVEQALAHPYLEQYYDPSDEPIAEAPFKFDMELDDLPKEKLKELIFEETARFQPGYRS
Sequence of Mitogen-activated protein kinase 8 (Homo sapiens) (P45983 whole entry): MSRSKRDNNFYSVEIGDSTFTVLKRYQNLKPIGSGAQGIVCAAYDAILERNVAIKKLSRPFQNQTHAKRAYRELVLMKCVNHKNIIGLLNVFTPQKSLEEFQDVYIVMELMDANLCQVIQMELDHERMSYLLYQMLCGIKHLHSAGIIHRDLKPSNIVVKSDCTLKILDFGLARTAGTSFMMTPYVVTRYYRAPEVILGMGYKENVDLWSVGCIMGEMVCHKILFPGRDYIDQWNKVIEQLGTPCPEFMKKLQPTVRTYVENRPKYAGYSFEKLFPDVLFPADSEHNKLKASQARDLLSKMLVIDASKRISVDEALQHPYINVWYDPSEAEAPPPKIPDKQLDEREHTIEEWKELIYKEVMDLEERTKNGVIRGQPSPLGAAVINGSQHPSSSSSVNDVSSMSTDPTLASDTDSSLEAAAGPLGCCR

SMILES | IC50 (HCT-116 [1]) [µM] | IC50 (MCF7 [2]) [µM] | Activity [3] [%] | Activity (Homo sapiens [4]) [%] | Activity [5] [%] | Activity [6] [%] | Activity [7] [%] | Activity [8] [%] | Activity [9] [%] | Activity [10] [%] | Activity [11] [%] | Activity [12] [%] | Activity [13] [%] | Activity [14] [%] | Activity [15] [%] | Activity [16] [%] | Activity (Homo sapiens [17]) [%] | Activity [18] [%] | also measured
Cc1ccc(S(=O)(=O)N2CC(CCn3cnc4c(C(F)(F)F)ncnc43)Oc3ccc(C)cc32)cc1 (configuration not stated) | 4.63 | 31.1 |  |  |  |  |  |  |  |  |  |  |  |  |  |  |  |  | 
Cc1ccc(S(=O)(=O)N2CC(CCn3cnc4c(C(F)(F)F)ncnc43)Oc3ccc(Br)cc32)cc1 (configuration not stated) | 23.6 | 20.6 |  |  |  |  |  |  |  |  |  |  |  |  |  |  |  |  | 
Cc1ccc(S(=O)(=O)N2CC(CCn3cnc4c(Cl)ncnc43)Oc3ccc(C)cc32)cc1 (configuration not stated) | 23.8 | 12.9 |  |  |  |  |  |  |  |  |  |  |  |  |  |  |  |  | 
Cc1ccc(S(=O)(=O)N2CC(CCn3cnc4c(Br)ncnc43)Oc3cc(Cl)ccc32)cc1 (configuration not stated) | 12.8 | 6.77 | 89 | 94 | 64 | 90 | 91 | 73 | 90 | 112 | 94 | 65 | 108 | 47 | 68 | 129 | 99 | 84 | 
Cc1ccc(S(=O)(=O)N2CC(CCn3cnc4c(Cl)nc(Cl)nc43)Oc3ccccc32)cc1 (configuration not stated) |  |  |  |  |  |  |  |  |  |  |  |  |  |  |  |  |  |  | IC50 (MCF7 [35]): 13 µM; IC50 (HCT-116 [36]): 7.06 µM
Cc1ccc(S(=O)(=O)N2CC(CCn3cnc4c(Cl)nc(Cl)nc43)Oc3ccc(Br)cc32)cc1 (configuration not stated) | 7.85 | 5.52 | 88 | 95 | 59 | 86 | 97 | 70 | 86 | 59 | 98 | 63 | 94 | 44 | 66 | 95 | 87 | 78 | 

Second part, led by results:

IC50 (HCT-116 [1]) [µM] | IC50 (MCF7 [2]) [µM] | Activity [3] [%] | Activity (Homo sapiens [4]) [%] | Activity [5] [%] | Activity [6] [%] | Activity [7] [%] | Activity [8] [%] | Activity [9] [%] | Activity [10] [%] | Activity [11] [%] | Activity [12] [%] | Activity [13] [%] | Activity [14] [%] | Activity [15] [%] | Activity [16] [%] | Activity (Homo sapiens [17]) [%] | Activity [18] [%] | SMILES | also measured
16.4 | 7.31 |  |  |  |  |  |  |  |  |  |  |  |  |  |  |  |  | Cc1ccc(S(=O)(=O)N2CC(CCn3cnc4c(Br)ncnc43)Oc3ccc(Br)cc32)cc1 (configuration not stated) | 
14.8 | 11.2 |  |  |  |  |  |  |  |  |  |  |  |  |  |  |  |  | Cc1ccc(S(=O)(=O)N2CC(CCn3cnc4c(Cl)ncnc43)Oc3cc(Cl)ccc32)cc1 (configuration not stated) | 
9.4 | 4.01 | 84 | 89 | 67 | 90 | 93 | 86 | 81 | 70 | 95 | 55 | 97 | 52 | 74 | 131 | 106 | 99 | Cc1ccc(S(=O)(=O)N2CC(CCn3cnc4c(Br)ncnc43)Oc3ccc(C)cc32)cc1 (configuration not stated) | 
7.63 | 3.26 | 78 | 103 | 57 | 87 | 72 | 89 | 93 | 77 | 84 | 67 | 74 | 67 | 94 | 100 | 139 | 76 | Cc1ccc(S(=O)(=O)N2CC(CCn3cnc4c(Cl)nc(Cl)nc43)Oc3cc(Cl)ccc32)cc1 (configuration not stated) | Activity (MCF7 [19]): 87.3%; Activity (MCF7 [20]): Active; Activity (HCT-116 [21]): 49.5%; Activity (HCT-116 [22]): Active; Activity (HCT-116 [23]): Active; Activity (HCT-116 [24]): Active; Activity (MCF7 [25]): 100%; Activity (MCF7 [26]): Active; Activity (MCF7 [27]): 0.83%; Activity (HCT-116 [28]): Active; Activity (HCT-116 [29]): Active; Activity (HCT-116 [30]): 49.2%; Activity (MCF7 [31]): Active; Activity (HCT-116 [32]): 6.67%; Activity (HCT-116 [33]): 28.4%; Activity (MCF7 [34]): 7.9%
13.6 | 23 |  |  |  |  |  |  |  |  |  |  |  |  |  |  |  |  | Cc1ccc(S(=O)(=O)N2CC(CCn3cnc4c(C(F)(F)F)ncnc43)Oc3cc(Cl)ccc32)cc1 (configuration not stated) | 
4.44 | 2.27 | 96 | 88 | 62 | 93 | 112 | 75 | 88 | 82 | 88 | 50 | 96 | 56 | 73 | 89 | 104 | 90 | Cc1ccc(S(=O)(=O)N2CC(CCn3cnc4c(Cl)nc(Cl)nc43)Oc3ccc(C)cc32)cc1 (configuration not stated) | Activity (MCF7 [19]): 77.8%; Activity (MCF7 [20]): Active; Activity (HCT-116 [21]): 26.5%; Activity (HCT-116 [22]): Active; Activity (HCT-116 [24]): Active; Activity (MCF7 [25]): 100%; Activity (MCF7 [26]): Active; Activity (MCF7 [27]): 2.1%; Activity (HCT-116 [28]): Active; Activity (HCT-116 [29]): Active; Activity (HCT-116 [30]): 51.25%; Activity (MCF7 [31]): Active; Activity (HCT-116 [32]): 5.3%; Activity (HCT-116 [33]): 36.3%; Activity (MCF7 [34]): 9.3%
15.7 | 14.5 |  |  |  |  |  |  |  |  |  |  |  |  |  |  |  |  | Cc1ccc(S(=O)(=O)N2CC(CCn3cnc4c(Cl)ncnc43)Oc3ccc(Br)cc32)cc1 (configuration not stated) | 
